Converted amounts (≈) assume the structure as drawn. The source made the active and inactive calls. The rule behind the calls is not given here.
Legend:
Plasmodium falciparum [1] = assay: Antimalarial activity against chloroquine-sensitive Plasmodium falciparum D6; assay type: functional, organism-based
Outline: (§1)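 Compound DMSO stocks were diluted 400-fold in RPMI 1640 with 25 mM Hepes, 32 mM NaHCO₃ and 10% Albumax I, then 2-fold serially over 11 concentrations. Parasites were exposed for 48 h at 37 °C under 5% O₂/5% CO₂/90% N₂, pulsed with [³H]-hypoxanthine for 18 h, and DNA was harvested onto glass filters for scintillation counting. IC50 was derived by nonlinear-regression logistic dose-response fitting.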

Plasmodium falciparum [2] = assay: Antimalarial activity against chloroquine-resistant Plasmodium falciparum TM91C235; assay type: functional, organism-based; outline: as §1
[3] = Toxicity against murine J774 macrophage cells; assay type: cell-based; conditions: mouse
Outline: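 Murine J774 monocyte-like macrophage subclone G8, maintained in DMEM with 10% fetal calf serum, 2 mM L-glutamine and 50 µg/mL gentamicin at 37 °C in 5% CO2/95% air. Cells seeded at 1 × 10⁴/well and left 24 h. Drug or solvent control, diluted in medium, then added for 72 h. Viability read by MTS tetrazolium/formazan conversion after 1–2 h at 37 °C.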

Plasmodium falciparum [4] = assay: Antimalarial activity against chloroquine-resistant Plasmodium falciparum W2; assay type: functional, organism-based; outline: as §1

| SMILES | IC50 (Plasmodium falciparum [1]) [ng/mL] | IC50 (Plasmodium falciparum [2]) [ng/mL] | IC50 [3] [ng/mL] | IC50 (Plasmodium falciparum [4]) [ng/mL] | Activity (Plasmodium falciparum [2]) |
| --- | --- | --- | --- | --- | --- |
| CC(C)(C)NCc1c(O)cc(-c2ccc(C(F)(F)F)cc2)c(CNC(C)(C)C)c1Nc1ccnc2cc(Cl)ccc12 | 1.9 (≈ 3.25 nM) | 2 (≈ 3.42 nM) | 750 (≈ 1280 nM) | 2.8 (≈ 4.79 nM) | – |
| CC(C)(C)NCc1c(O)cc(-c2ccc(Cl)cc2)cc1Nc1ccnc2cc(Cl)ccc12 | 1.4 (≈ 3 nM) | 1.7 (≈ 3.64 nM) | 1600 (≈ 3430 nM) | 1.6 (≈ 3.43 nM) | – |
| CC(C)(C)NCc1c(Nc2ccnc3cc(Cl)ccc23)cc(O)cc1-c1ccc(Cl)cc1 | 0.3 (≈ 0.643 nM) | 1.78 (≈ 3.82 nM) | 6100 (≈ 13100 nM) | 0.4 (≈ 0.858 nM) | – |
| Oc1cc(Nc2ccnc3cc(Cl)ccc23)cc(-c2ccc(C(F)(F)F)cc2)c1 | 15 (≈ 36.2 nM) | 140 (≈ 338 nM) | – | 300 (≈ 723 nM) | – |
| Oc1cc(Nc2ccnc3cc(Cl)ccc23)cc(-c2ccc(Cl)cc2)c1 | 8.8 (≈ 23.1 nM) | – | – | 22.4 (≈ 58.8 nM) | inactive |
| CC(C)(C)NCc1c(O)cc(Nc2ccnc3cc(Cl)ccc23)c(CNC(C)(C)C)c1-c1ccc(C(F)(F)F)cc1 | 1.8 (≈ 3.08 nM) | 3 (≈ 5.13 nM) | – | 3.6 (≈ 6.15 nM) | – |
| CC(C)(C)NCc1c(O)cc(Nc2ccnc3cc(Cl)ccc23)cc1-c1ccc(C(F)(F)F)cc1 | 1.2 (≈ 2.4 nM) | 73 (≈ 146 nM) | – | 14 (≈ 28 nM) | – |
| CC(C)(C)NCc1c(O)cc(-c2ccc(Cl)cc2)c(CNC(C)(C)C)c1Nc1cc[n+]([O-])c2cc(Cl)ccc12 | 4.1 (≈ 7.22 nM) | 8.5 (≈ 15 nM) | – | 9.1 (≈ 16 nM) | – |
| CC(C)(C)NCc1c(O)cc(-c2ccc(C(F)(F)F)cc2)cc1Nc1ccnc2cc(Cl)ccc12 | 1.8 (≈ 3.6 nM) | 1.8 (≈ 3.6 nM) | 1700 (≈ 3400 nM) | 2.1 (≈ 4.2 nM) | – |
| CC(C)(C)NCc1c(Nc2cc[n+]([O-])c3cc(Cl)ccc23)cc(O)cc1-c1ccc(Cl)cc1 | 4.3 (≈ 8.91 nM) | 8.8 (≈ 18.2 nM) | – | 9.2 (≈ 19.1 nM) | – |
| [O-][n+]1ccc(Nc2cc(O)cc(-c3ccc(Cl)cc3)c2)c2ccc(Cl)cc21 | 397 (≈ 999 nM) | 580 (≈ 1460 nM) | – | > 1000 | – |
| CC(C)(C)NCc1c(O)cc(-c2ccc(Cl)cc2)c(CNC(C)(C)C)c1Nc1ccnc2cc(Cl)ccc12 | 2.2 (≈ 3.99 nM) | 2.3 (≈ 4.17 nM) | 3600 (≈ 6530 nM) | 2.6 (≈ 4.71 nM) | – |
| CC(C)(C)NCc1cc(Nc2ccnc3cc(Cl)ccc23)cc(-c2ccc(Cl)cc2)c1O [TEBUQUINE] | 0.1 (≈ 0.214 nM) | – | 1800 (≈ 3860 nM) | 0.04 (≈ 0.0858 nM) | inactive |
| CC(C)(C)NCc1c(O)cc(Nc2ccnc3cc(Cl)ccc23)c(CNC(C)(C)C)c1-c1ccc(Cl)cc1 | 2.8 (≈ 5.08 nM) | 2.5 (≈ 4.53 nM) | 2800 (≈ 5080 nM) | 5.3 (≈ 9.61 nM) | – |
| CC(C)(C)NCc1c(Nc2ccnc3cc(Cl)ccc23)cc(O)cc1-c1ccc(C(F)(F)F)cc1 | 7.1 (≈ 14.2 nM) | 63 (≈ 126 nM) | 11600 (≈ 23200 nM) | 130 (≈ 260 nM) | – |
| CC(C)(C)NCc1cc(Nc2cc[n+]([O-])c3cc(Cl)ccc23)cc(-c2ccc(Cl)cc2)c1O | 1.5 (≈ 3.11 nM) | 2.3 (≈ 4.77 nM) | 7200 (≈ 14900 nM) | 0.9 (≈ 1.87 nM) | – |
